Experimental data: ChEMBL document CHEMBL1127804 (J Med Chem, 1994)

How the values were obtained:
MCF7 = assay: Tested for inhibitory concentration against MCF-7 human breast carcinoma cell line; format: functional, cell-based
In short: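 MCF-7 breast carcinoma cells were grown in replicate 24-well plates in α-MEM with 10% dialyzed FBS plus epithelial growth factor, hydrocortisone and insulin. Cells were exposed for 72 h at 37 °C under 6.5% CO2 and counted electronically with a Coulter counter. IC50 was estimated from semilog plots using averaged data from a single experiment on replicate plates.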

CCRF-CEM [1] = assay: Tested for the inhibition of [14C]-DDATHF influx in CCRF-CEM cells of human leukemic lymphoblast; format: functional, cell-based
In short: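 Influx of (6R)-[14C]DDATHF (2 μM) into wild-type CCRF-CEM human leukemic lymphoblasts was measured with the inhibitor present. Ki was calculated from Dixon plots and reported as mean ± SE of two to seven separate experiments.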

CCRF-CEM [2] = assay: Tested for inhibitory concentration of cell growth against CCRF-CEM cell lines of human leukemic lymphoblast
Dihydrofolate reductase [3] = biological target: T1, Dihydrofolate reductase (Homo sapiens, UniProt P00374); assay: Tested for inhibitory concentration against human dihydrofolate reductase(DHFR)
T1 sequence (P00374 whole entry): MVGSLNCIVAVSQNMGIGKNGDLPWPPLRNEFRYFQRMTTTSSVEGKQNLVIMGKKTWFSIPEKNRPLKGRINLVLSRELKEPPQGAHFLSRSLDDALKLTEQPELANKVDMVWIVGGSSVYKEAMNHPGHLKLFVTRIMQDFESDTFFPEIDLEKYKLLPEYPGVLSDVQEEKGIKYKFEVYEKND

CCRF-CEM [4] = assay: Tested for inhibition of [14C]-DDATHF influx in CEM/MTX cells of human leukemic lymphoblasts; format: functional, cell-based
In short: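 Influx of (6R)-[14C]DDATHF (2 μM) into CEM/MTX cells was measured. Before the assay, cells normally kept in 1 μM MTX were held out of MTX for 3–4 generations. Ki came from Dixon plots and is given as mean ± SE of two to seven separate experiments.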

[5] = Ratio between Ki values of CCRF-CEM and CEM/MTX; format: functional
CCRF-CEM [6] = assay: cells; conditions: Homo sapiens
SCC-7 = assay: Tested for inhibitory concentration against SCC-VII murine squamous carcinoma cell line; format: functional, cell-based; conditions: Mus musculus
In short: (§1)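 SCC VII (murine) or SCC25 (human) squamous carcinoma cells were plated at 2×10^3/well in DME with 10% FBS for 24 h at 37 °C, 5% CO2. Drug was added at 10 concentrations from 0.1 nM to 3 μM for a further 72 h. Growth was read by sulforhodamine B protein stain at 530 nm.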

SCC-25 = assay: Tested for inhibitory concentration against human SCC25 cell line; format: functional, cell-based; in short: as §1
CCRF-CEM [7] = assay: Tested in vitro for relative activity against CCRF-CEM human Leukemic lymphoblast by using TS as primary target; format: functional
CCRF-CEM [8] = assay: Tested in vitro for inhibitory concentration against CCRF-CEM human Leukemic lymphoblast by using TS as primary target; format: functional, cell-based
Dihydrofolate reductase [9] = biological target: T1, Dihydrofolate reductase; assay: rested for inhibitory concentration against human dihydrofolate reductase(DHFR)

Question: With `Nc1nc(N)c2nc(CNc3ccc(C(=O)NC(CCCNC(=O)c4ccccc4C(=O)O)C(=O)O)cc3)cnc2n1` (stereo not given) as the compound, how does the IC50 (MCF7) read?
Answer: 0.7 nM

Question: And the Ki (CCRF-CEM [1])?
Answer: 650 nM

Question: What about the IC50 (CCRF-CEM [2]) of the same compound?
Answer: 1.08 nM

Question: What about the IC50 (Dihydrofolate reductase [3]) of the same compound?
Answer: 12.2 nM

Question: What about the Ki (CCRF-CEM [4]) of the same compound?
Answer: 440 nM

Question: And the Ratio [5]?
Answer: 0.68

Question: And the IC50 (CCRF-CEM [6])?
Answer: 110 nM

Question: And the IC50 (SCC-7)?
Answer: 0.89 nM

Question: And the IC50 (SCC-25)?
Answer: 1 nM

Question: Which results are given for `CN(Cc1ccc2[nH]c(C=O)nc(=O)c2c1)c1ccc(C(=O)NC(CCC(=O)O)C(=O)O)s1` (stereo not given)?
Answer: Relative activity (CCRF-CEM [7]): 23; IC50 (CCRF-CEM [8]): 4.7 nM

Question: Which results are given for `Nc1nc(N)c2nc(CNc3c(Cl)cc(C(=O)NC(CCCNC(=O)c4ccccc4C(=O)O)C(=O)O)cc3Cl)cnc2n1` (stereo not given)?
Answer: IC50 (Dihydrofolate reductase [3]): 10.2 nM; IC50 (SCC-7): 1.6 nM; IC50 (SCC-25): 2.5 nM

Question: Which results are given for `Nc1nc(N)c2nc(CNc3ccc(C(=O)NC(CCNC(=O)c4ccccc4C(=O)O)C(=O)O)cc3)cnc2n1` (stereo not given)?
Answer: IC50 (MCF7): 6 nM; IC50 (Dihydrofolate reductase [3]): 11.6 nM; IC50 (SCC-7): 19 nM; IC50 (SCC-25): 12.9 nM

Question: For `Nc1nc(N)c2nc(CNc3ccc(C(=O)NC(CCCCNC(=O)c4ccccc4C(=O)O)C(=O)O)cc3)cnc2n1` (stereo not given), which IC50 (Dihydrofolate reductase [9]) is on record?
Answer: 11.4 nM

Question: What about the IC50 (MCF7) of the same compound?
Answer: 2 nM

Question: And the IC50 (SCC-7)?
Answer: 4 nM

Question: And the IC50 (SCC-25)?
Answer: 17.9 nM

Question: For `Nc1nc(N)c2nc(CNc3ccc(C(=O)N[C@@H](CCC(=O)O)C(=O)O)cc3)cnc2n1` [AMINOPTERIN], which IC50 (SCC-7) is on record?
Answer: 4 nM

Question: And the IC50 (SCC-25)?
Answer: 6.9 nM

Question: With `Nc1nc(=O)c2nc(CNc3ccc(C(=O)N[C@@H](CCC(=O)O)C(=O)O)cc3)cnc2[nH]1` [FOLIC ACID] as the compound, how does the Ki (CCRF-CEM [1]) read?
Answer: 167000 nM

Question: What about the Ki (CCRF-CEM [4]) of the same compound?
Answer: 8950 nM

Question: And the Ratio [5]?
Answer: 0.054

Question: For `Nc1nc(=O)c2c([nH]1)NCC(CNc1ccc(C(=O)N[C@@H](CCC(=O)O)C(=O)O)cc1)N2C=O` (stereo not given in full) [LEUCOVORIN], which Ki (CCRF-CEM [4]) is on record?
Answer: 740 nM

Question: For `CN(Cc1cnc2nc(N)nc(N)c2n1)c1ccc(C(=O)N[C@@H](CCC(=O)O)C(=O)O)cc1` [METHOTREXATE], which Ki (CCRF-CEM [1]) is on record?
Answer: 4480 nM

Question: And the IC50 (CCRF-CEM [2])?
Answer: 10.5 nM

Question: And the Ki (CCRF-CEM [4])?
Answer: 9740 nM

Question: What about the IC50 (CCRF-CEM [6]) of the same compound?
Answer: 2550 nM

Question: And the IC50 (SCC-7)?
Answer: 5.8 nM

Question: For `COc1cc(NCc2ccc3nc(N)nc(N)c3c2C)cc(OC)c1OC` [TRIMETREXATE], which IC50 (SCC-7) is on record?
Answer: 6.3 nM

Question: What about the IC50 (SCC-25) of the same compound?
Answer: 8 nM
